Measured values: ChEMBL document CHEMBL3102789, “Synthesis and biological evaluation of novel oxadiazole derivatives: a new class of thymidine phosphorylase inhibitors as potential anti-tumor agents” (Bioorg Med Chem, 2014)
pIC50: −log10 of the molar value.

Target: Thymidine phosphorylase (Escherichia coli K-12, UniProt P07650)
Experiment: Inhibition of Escherichia coli thymidine phosphorylase using […] as substrate after 10 mins by spectrophotometric analysis
In short: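 Commercial E. coli TP in potassium phosphate buffer, pH 7.4, with […] substrate (1.5 mM stock). Test material incubated with the reaction mix for 10 min at 25 °C. Absorbance at 290 nm then read continuously at 10, 20 and 30 min. Substrate-free blanks were subtracted. Run in triplicate; IC50 given as mean ± SEM of three independent experiments.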

Thymidine phosphorylase, sequence (P07650 whole entry): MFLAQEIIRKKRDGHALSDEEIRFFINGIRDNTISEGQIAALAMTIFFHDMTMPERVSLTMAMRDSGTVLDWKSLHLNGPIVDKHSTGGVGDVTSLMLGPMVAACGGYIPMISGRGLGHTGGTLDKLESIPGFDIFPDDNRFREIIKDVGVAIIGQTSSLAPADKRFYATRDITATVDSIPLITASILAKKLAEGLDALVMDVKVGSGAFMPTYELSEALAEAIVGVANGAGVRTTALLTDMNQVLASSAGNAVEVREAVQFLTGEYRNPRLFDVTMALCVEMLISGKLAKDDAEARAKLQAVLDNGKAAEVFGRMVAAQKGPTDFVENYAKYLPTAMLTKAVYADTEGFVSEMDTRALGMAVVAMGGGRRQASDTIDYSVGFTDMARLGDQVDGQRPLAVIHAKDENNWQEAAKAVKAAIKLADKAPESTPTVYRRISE

Row | pIC50 | Compound
1 | 3.88 | Oc1ccccc1-c1nn(CNc2ccccc2Cl)c(=S)o1
2 | 3.98 | Cc1ccc(-c2nn(CNc3ccccc3)c(=S)o2)cc1
3 | 4.26 | Cc1ccc(NCn2nc(-c3ccc(C)cc3)oc2=S)cc1
4 | 4.16 | COc1cc(-c2nn(CNCCc3ccccc3)c(=S)o2)cc(OC)c1OC
5 | 4.84 | COc1ccc([N+](=O)[O-])cc1NCn1nc(-c2ccc(C)cc2)oc1=S
6 | 3.76 | S=c1oc(-c2ccc(Cl)cc2)nn1CNc1ccc(Br)cc1
7 | 4.39 | COc1cccc(NCn2nc(-c3ccccc3)oc2=S)c1
8 | 4.63 | Cc1ccc(-c2nn(CNc3cccc(C)c3C)c(=S)o2)cc1
9 | 4.66 | S=c1oc(-c2ccccc2Br)nn1CNc1ccccc1Cl
10 | 3.93 | COc1cc(-c2nn(CNc3ccccc3C)c(=S)o2)cc(OC)c1OC
11 | 4.33 | S=c1oc(-c2ccc(Cl)cc2)nn1CNc1ccccc1Cl
12 | 4.07 | COc1cccc(NCn2nc(-c3ccc(C)cc3)oc2=S)c1
13 | 3.87 | Cc1ccc(-c2nn(CNc3ccc(Cl)c(Cl)c3)c(=S)o2)cc1
14 | 4.75 | COc1ccccc1NCn1nc(-c2ccccc2Br)oc1=S
15 | 4.58 | S=c1oc(-c2ccccc2Br)nn1CNc1ccc(Br)cc1
16 | 4.39 | Cc1ccc(NCn2nc(-c3ccccc3)oc2=S)cc1C
17 | 3.93 | S=c1oc(-c2ccccc2)nn1CNc1ccccc1Cl
18 | 4.24 | Cc1ccccc1NCn1nc(-c2ccc(Cl)cc2)oc1=S
19 | 4.08 | Cc1ccc(-c2nn(CNc3ccc(C)c(C)c3)c(=S)o2)cc1
20 | 4.05 | COc1ccccc1NCn1nc(-c2ccc(Cl)cc2)oc1=S
21 | 4.06 | COc1ccccc1NCn1nc(-c2ccccc2)oc1=S

Target: Thymidine phosphorylase (Escherichia coli K-12) (UniProt P07650)
Sequence (P07650 whole entry, looked up): as the sequence (P07650 whole entry) above
Experiment: Ratio of 7-deazaxanthine IC50 to compound IC50 for Escherichia coli thymidine phosphorylase using […] as substrate after 10 mins by spectrophotometric analysis

Row | Ratio IC50 | Compound
22 | 2.5 | COc1ccc([N+](=O)[O-])cc1NCn1nc(-c2ccc(C)cc2)oc1=S
